E-sel inducer: E-selectin induction on HUVECs. P16581. HUVEC E-selectin immunofluorescence imaging; normalized: neutral wells 0, TNF-alpha wells 100. activation, % at 7.58 µM. 260,000 compounds, 0.37% hits. AID 686992;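 active = mean E-selectin-positive cell signal at least 10% of the positive control, reached in at least 60% of replicates, without over 20% cell loss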
Target sequence (P16581 whole entry, looked up): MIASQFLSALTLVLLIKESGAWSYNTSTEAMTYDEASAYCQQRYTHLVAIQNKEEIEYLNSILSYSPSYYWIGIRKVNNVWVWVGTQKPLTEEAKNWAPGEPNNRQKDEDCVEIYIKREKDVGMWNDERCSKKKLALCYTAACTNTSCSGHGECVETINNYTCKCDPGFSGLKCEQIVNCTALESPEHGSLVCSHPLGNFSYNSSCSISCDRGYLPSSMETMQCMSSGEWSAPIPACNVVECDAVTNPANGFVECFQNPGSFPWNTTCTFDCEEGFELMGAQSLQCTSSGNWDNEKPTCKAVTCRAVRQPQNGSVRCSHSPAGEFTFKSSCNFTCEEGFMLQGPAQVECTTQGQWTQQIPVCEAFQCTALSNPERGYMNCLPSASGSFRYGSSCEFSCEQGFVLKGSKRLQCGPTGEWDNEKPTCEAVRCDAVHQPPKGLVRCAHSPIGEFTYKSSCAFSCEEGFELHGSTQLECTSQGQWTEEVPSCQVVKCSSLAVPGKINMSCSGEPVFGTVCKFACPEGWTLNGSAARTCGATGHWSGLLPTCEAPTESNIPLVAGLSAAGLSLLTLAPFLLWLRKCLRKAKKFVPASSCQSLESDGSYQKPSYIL
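Test system – human umbilical vein endothelial cells (HUVEC), E-selectin induction · Input – 3,000 HUVEC seeded per well · Buffer or medium – EGM-2, gelatin · Compound dosing – single-point compound dose · Detection – immunofluorescence imaging · Measure – percent E-selectin-positive cells · Controls – TNF-alpha high, DMSO low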
LGR2 antag: inhibitors of bursicon-induced Drosophila LGR2 receptor cAMP signaling. 380,000 compounds, 0.35% hits. inhibition, % at 9.99 µM. AID 720647. HEK293 LGR2, CRE-luciferase, bursicon-stimulated, 4 h;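 active = drop in luminescence signal, shown as inhibition above about 50% in the replicate tests, limit read from the data, passing the limit was not always enough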;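 note: agonist challenge used bursicon conditioned medium at about half maximal strength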
Ecoli rRNA inh: selective bacterial rRNA inhibition in E. coli. E. coli WT GFP vs humanized-ribosome RFP mutants, fluorescence, 24 h; active compounds read low; DMSO median 0, no signal -100. GFP signal change (wild-type ribosome), % (concentration not given with the values). 350,000 compounds, 1.6% hits. AID 720706;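 active = significant combined selectivity score with lowered wild-type GFP, culture density cut under 30%, mutant RFP and density less affected; inactive = any of these conditions unmet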
EWS-Fli inh: EWS/Fli transcriptional activity inhibition. A673 NR0B1-luciferase reporter, viability-normalised. inhibition, % at 12.6 µM. 350,000 compounds, 0.67% hits. AID 651661;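 active = mean inhibition of at least 50% after viability correction, with every replicate also passing that limit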;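 note: firefly luciferase signal divided by Alamar Blue viability fluorescence both relative to DMSO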
Numbers without * were called inactive; u = inconclusive; x = not tested or not shown. The list is not random: actives were taken first. Their share in the collection is about 2.4%.

SMILES	E-sel inducer	LGR2 antag	Ecoli rRNA inh	EWS-Fli inh
COc1ccc2c3c([nH]c2c1)[C@H](CO)N(C(=O)CN1CCOCC1)CC31CN(C(=O)NC(C)C)C1	0	-2	4	0
Cc1noc(C)c1S(=O)(=O)N(C)C[C@@H]1Oc2ccc(NC(=O)Nc3ccc(F)cc3)cc2CC(=O)N([C@@H](C)CO)C[C@@H]1C	51*	6	-2	3
O=S(=O)(NCCc1ccccc1)c1cccc2cccnc12	x	4	-25*	9
COc1ccccc1N1CCN(C(=O)CSc2ncccc2-c2nc3ccccc3[nH]2)CC1	x	13	x	x
Cc1ccc(C(=O)C2CCN(CC(=O)Nc3nc(C)cs3)CC2)cc1	x	1	-22*	6
COc1ccccc1-c1nn2c(-c3ccco3)nnc2s1	x	-82	-22*	-94
CCNc1nc(NC(C)(C)C)nc(Oc2ccc(=O)n(-c3ccccc3)n2)n1	43*	-7	3	-30
O=C(Nc1cccc(Cl)c1)c1ccc(Cn2cc(Cl)cn2)cc1	x	-22	-26*	-11
Cc1noc(C)c1NC(=O)N(C)C[C@H]1Oc2c(NC(=O)Nc3ccc(F)cc3)cccc2C(=O)N([C@H](C)CO)C[C@@H]1C	15	-9	2	-12
C[C@H](CO)N1C[C@H](C)[C@H](CN(C)S(=O)(=O)c2cn(C)cn2)Oc2ncc(-c3ccc(F)cc3)cc2C1=O	0	-16	3	-5
C[C@@H]1CN([C@@H](C)CO)C(=O)Cc2cc(NC(=O)C3CC3)ccc2O[C@@H]1CN(C)S(=O)(=O)c1cccs1	2	-4	0	-12
COC(=O)c1cccc(NC(=O)c2ccc(OC)c(Cl)c2)c1	-1	-84	-30*	0
O=[N+]([O-])c1c(C(Cl)Cl)nn(-c2ccccc2)c1N1CCCC1	x	10	-43*	-26
C/C(=N\NC(=O)c1c([N+](=O)[O-])c(C)nn1C)c1ccc(NC(=O)C2CCCC2)cc1	x	-17	-7	52*
CCc1ccc(NC2=CC(=O)C(=O)c3ccccc32)cc1	-1	-66	-24*	-38
O=C(COc1ccc(Cl)cc1)Nc1ccc2c(c1)CCC2	x	-51	x	x
COc1ccc2c3c([nH]c2c1)[C@@H](CO)N(C(C)=O)CC31CN(C(=O)Nc2c(C)noc2C)C1	x	x	4	x
COc1ccc2c3c(n(C)c2c1)[C@H](CO)N(C(=O)CN(C)C)CC31CCN(C(=O)NC(C)C)CC1	0	7	3	-12
O=C(Nc1ccccc1F)N1CCCCN2[C@H](CO)[C@H](c3ccc(C#Cc4cccnc4)cc3)[C@H]2C1	2	11	-9	10
Cc1ccc(NS(=O)(=O)c2ccc3c(c2)NC(=O)CCS3)cc1F	0	-13	-8	x
CC(=O)c1cccc(-c2ccnc3c2CC(C(=O)NCCc2ccccc2)O3)c1 (stereo unspecified)	0	-1	-6	54*
CCCNC(=O)/C(=C/c1cn(S(=O)(=O)N(C)C)c2ccccc12)NC(=O)c1ccc(OC)cc1	x	9	-26*	14
CCOc1ccc(/C=C(\C(=O)O)c2ccc(S(=O)(=O)N3CCCCC3)s2)cc1OC	0	-3	-23*	18
CC(=O)CSc1cc(C)nc2c(-c3ccccc3)c(C)nn12	x	-5	2	2
Cc1cccc(-c2ccc([C@@H]3[C@H](CO)N4CCCCN(S(=O)(=O)c5ccccc5C)C[C@@H]34)cc2)c1	-1	5	-43*	49
SMILES	E-sel inducer	LGR2 antag	Ecoli rRNA inh	EWS-Fli inh
C=CCOc1cccc(C(=O)N2CCCC(Nc3ccc(F)cc3)C2)c1 (stereo unspecified)	0	8	-26*	x
COC(=O)c1c(NC(=O)c2ccccc2C(=O)O)sc2c1CCC2	x	15	-21*	9
CCN1[C@@H]2c3ccc(-c4ccccc4)c(=O)n3C[C@@H]2[C@@H](CO)[C@@H]1C(=O)Nc1ccccc1	0	2	-7	6
S=c1[nH]nc(COc2ccccc2)n1/N=C/c1ccccc1Cl	1	7	-24*	-1
C[C@@H]1ON(C)[C@H]2C[C@H]3c4[nH]c5c(-c6ccccc6)cccc5c4CCN3C[C@@H]12	0	0	-26*	5
C[C@@H]1CN([C@H](C)CO)C(=O)c2cc(NS(=O)(=O)c3ccc(Cl)cc3)ccc2O[C@@H]1CN(C)Cc1ccc(C(F)(F)F)cc1	3	16	-2	18
Cc1ccccc1Nc1nc(N)c2ccccc2n1	x	3	18	-20
C/C(=N\NC(=O)COc1ccc(C)cc1Br)c1cc([N+](=O)[O-])cs1	x	-7	-23*	-5
C[C@H]1CN([C@@H](C)CO)C(=O)Cc2cc(NS(=O)(=O)c3ccc(Cl)cc3)ccc2O[C@H]1CN(C)S(=O)(=O)c1ccc(F)cc1	0	-7	6	-1
O=C(C[C@H]1CC[C@H]2[C@@H](COC[C@@H](O)CN2Cc2ccncc2)O1)NCC1CC1	0	-5	-1	-5
COc1ccc(OC)c(-c2csc(NC(=O)Cc3ccccc3)n2)c1	x	-14	-49	-29
O=C(NC(=S)N1CCCCC1)c1csc([N+](=O)[O-])c1	x	-4	-23*	13
O=C(COC(=O)COc1ccccc1F)Nc1ccc(Cl)cn1	1	11	11	8
CCN(CC)c1ccc(/C=C/c2ccc3ccc(OC)cc3[n+]2CC)cc1	x	39	-61	57*
N/C(=N\OC(=O)c1cc([N+](=O)[O-])ccc1Cl)c1ccccn1	3	-22	-24	-6
N#C[C@@H]1[C@H](c2ccc(C#CC3(O)CCCC3)cc2)[C@@H](CO)N1C(=O)C1CC1	-1	8	2	3
C[C@H]1CN([C@@H](C)CO)C(=O)c2cc(C#Cc3cccc(F)c3)cnc2O[C@@H]1CN(C)C(=O)C1CCCCC1	0	10	-5	-2
C[C@H](CO)N1C[C@H](C)[C@H](CN(C)C(=O)Nc2ccc(C(F)(F)F)cc2)OCCCC[C@H](C)Oc2ccc(N(C)C)cc2C1=O	0	26	1	-1
C[C@@H]1CCCCO[C@@H](CN(C)C)[C@H](C)CN([C@H](C)CO)C(=O)c2cc(NC(=O)c3ccncc3)ccc2O1	1	-1	7	-5
COc1ccc(NC(=O)C2(C)Cc3c(-c4ccc5c(c4)OCO5)ccnc3O2)cn1 (stereo unspecified)	1	-59	-13	64*
C#CCN(C[C@@H]1[C@@H](OC(=O)NCc2ccco2)[C@@H](OC(=O)NCc2ccco2)Cn2c(=O)ccc(=O)n21)S(=O)(=O)c1ccc(C)cc1	x	u	x	26
O=C(Nc1cccc2ccccc12)N1N=CCC1c1ccccc1 (stereo unspecified)	15	-25	-28*	-88
CN(C)CCOc1ccc2c(c1)C(=O)C(=Cc1ncc([N+](=O)[O-])n1C)C2	1	100*	-65	52*
COCCNC(=O)C[C@H]1C[C@H]2c3cc(NC(=O)C4CCOCC4)ccc3O[C@H]2[C@@H](CO)O1	x	x	3	x
NCCNC(=O)c1c(NC(=O)c2ccccc2)sc2c1CCCC2	x	-43	-22*	-112
COc1ccc2c3c(n(C)c2c1)[C@@H](CO)N(Cc1cc(F)ccc1F)CC31CCN(C(=O)C2CC2)CC1	0	-8	4	10
NC(=O)N/N=C/c1cn(-c2ccccc2)nc1-c1ccccc1	0	-39	-18*	-73

Screening data: PubChem BioAssay, Broad Institute
